Data published in ChEMBL document CHEMBL3351414, “Novel 9'-substituted-noscapines: synthesis with Suzuki cross-coupling, structure elucidation and biological evaluation” (Eur J Med Chem, 2014).
Calls of active or inactive are those of the source. No cut-off for these calls is given here.

Columns and labels:
[1] = target: T1, Tubulin (Bos taurus, UniProt Q6B856+Q862L2+Q862F3); assay: Inhibition of bovine brain tubulin assessed as extent of assembly preincubated for 15 mins by turbidimetry
In short: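 Bovine brain tubulin at 10 µM (1.0 mg/mL) in 0.8 M monosodium glutamate pH 6.6 with 4% DMSO and varying compound was preincubated 15 min at 30 °C, then chilled. GTP was added to 0.4 mM final and the temperature jumped from 0 to 30 °C. Turbidity was followed at 350 nm, scoring either maximum rate or extent of assembly at 20 min.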

[2] = test system: HeLa; assay: Disruption of microtubule network in human HeLa cells assessed as induction of spherical morphology at 25 uM after 24 hrs by immunofluorescence microscopy; assay type: cell-based
In short: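 HeLa cells exposed 24 h at 25 µM, fixed in cold 4% formaldehyde for 15 min, and stained with anti-β-tubulin plus Alexa-conjugated secondary antibody, with DAPI counterstain. Cells were imaged by confocal microscopy.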

[3] = test system: HeLa; assay: Effect on PCM1 protein in human HeLa cells assessed as accumulation of pericentriolar material at 25 uM after 24 hrs by immunofluorescence microscopy; assay type: functional, cell-based
In short: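 After 24 h at 25 µM, HeLa cells were stained with anti-PCM1 and Alexa-conjugated secondary antibody, with phalloidin-tetramethylrhodamine B for actin and DAPI for nuclei. Cells were imaged by confocal microscopy at 60×.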

[4] = test system: Jurkat; assay: Cell cycle arrest in human Jurkat cells assessed as accumulation at G2/M phase at 10 to 25 uM after 24 hrs by flow cytometry; assay type: functional, cell-based
In short: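 5×10^5 HeLa or Jurkat cells exposed to graded compound concentrations for 24 h. Cells were fixed in ice-cold 70% ethanol, lysed with RNase A/0.1% Triton X-100 buffer and stained with propidium iodide. DNA content was read by flow cytometry. Phase percentages are mean ± SEM of three independent experiments.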

[5] = test system: CA46; assay: Antiproliferative activity against human CA46 cells assessed as reduction in cell viability after 72 hrs by MTT assay; assay type: functional, cell-based; conditions: CA46, 72 h
[6] = test system: CA46; assay: Cell cycle arrest in human CA46 cells assessed as accumulation at G2/M phase at 5 times IC50 by flow cytometry; assay type: functional
[7] = test system: CA46; assay: Cell cycle arrest in human CA46 cells assessed as reduction in mitotic index by Giemsa staining method relative to control; assay type: functional; parameters: scale not given: the % may be the effect or the level left
In short: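 CA46 Burkitt lymphoma cells grown in RPMI 1640 with 17% FBS and 2 mM L-glutamine at 37 °C, 5% CO2, treated 16 h. Cells were swollen 10 min in half-strength PBS, fixed in 0.5% acetic acid–1.5% ethanol, then spread from 25% acetic acid/75% ethanol. Slides were Giemsa-stained. Mitotic cells were those with condensed chromosomes and no nuclear membrane, with ≥200 cells counted per condition.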

[8] = test system: HeLa; assay: Upregulation of cyclin B protein level in human HeLa cells at 25 uM after 24 hrs by Western blot analysis; assay type: functional, cell-based
[9] = test system: HeLa; assay: Upregulation of aurora kinase A protein level in human HeLa cells at 25 uM after 24 hrs by Western blot analysis; assay type: functional, cell-based
[10] = test system: HeLa; assay: Induction of DNA damage in human HeLa cells assessed as increase in phosphorylated form of histone gamma-H2A.X level at 25 uM after 24 hrs by Western blot analysis; assay type: functional, cell-based
In short: (§1)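 HeLa cells treated 24 or 48 h at 25 µM, then washed in PBS and lysed 30 min on ice. 20 µg protein per lane was resolved on 7.5–15% SDS-PAGE and blotted to PVDF. Blots were probed for cyclin B, p-cdc2 Tyr15, cdc25C and γH2A.X, with β-actin reprobe as loading control and ECL detection.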

[11] = test system: HeLa; assay: Induction of apoptosis in human HeLa cells assessed as viable cells at 25 uM after 24 hrs using Annexin-V/PI staining by flow cytometry (reference value: 86.7 %); assay type: functional; conditions: read-out: Activity
[12] = test system: HeLa; assay: Induction of apoptosis in human HeLa cells after 24 to 48 hrs using Annexin-V/PI staining by flow cytometry; assay type: functional, cell-based
[13] = test system: HeLa; assay: Induction of apoptosis in human HeLa cells assessed as caspase 9 cleavage at 25 uM after 24 to 48 hrs by Western blot analysis; assay type: functional, cell-based
In short: (§2)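 HeLa cells treated 24 or 48 h at 25 µM, then lysed. 20 µg protein per lane was run on SDS-PAGE and transferred to PVDF. Membranes were probed 2 h at room temperature for cleaved caspase-9, caspase-3, cleaved PARP, Bcl-2, Mcl-1 or Bax, with peroxidase secondary antibody and ECL. β-Actin reprobe served as loading control.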

[14] = test system: HeLa; assay: Induction of apoptosis in human HeLa cells assessed as reduction in Bcl-2 expression at 25 uM after 24 hrs by Western blot analysis; assay type: functional, cell-based; in short: as §2
[15] = test system: HeLa; assay: Induction of apoptosis in human HeLa cells assessed as reduction in Mcl-1 expression at 25 uM after 24 hrs by Western blot analysis; assay type: functional, cell-based; in short: as §2
[16] = test system: HeLa; assay: Downregulation of phosphorylated form of cdc25c protein level in human HeLa cells at 25 uM after 24 hrs by Western blot analysis; assay type: functional, cell-based; in short: as §1
[17] = test system: HeLa; assay: Downregulation of cdc25c protein level in human HeLa cells at 25 uM after 24 hrs by Western blot analysis; assay type: functional, cell-based; conditions: in the assay text read “after 48 hrs” for “after 24 hrs”; in short: as §1
[18] = test system: HeLa; assay: Induction of DNA damage in human HeLa cells assessed as increase in phosphorylated form of histone gamma-H2A.X level at 25 uM after 48 hrs by Western blot analysis; assay type: functional, cell-based; in short: as §1
[19] = target: T1, Tubulin; assay: Displacement of [3H]colchicine from bovine brain tubulin assessed as rate of assembly after 10 mins by liquid scintillation counting
[20] = test system: HeLa; assay: Downregulation of cyclin B protein level in human HeLa cells at 25 uM after 48 hrs by Western blot analysis; assay type: functional, cell-based; in short: as §1
[21] = test system: HeLa; assay: Upregulation of cdc25c protein level in human HeLa cells at 25 uM after 24 hrs by Western blot analysis; assay type: functional, cell-based

## COc1ccc2c(c1OC)C(=O)O[C@@H]2[C@H]1c2c(c(C)c3c(c2OC)OCO3)CCN1C
[1]
  IC50: > 400 µM
[2]
  Activity: 70%
[3]
  Activity: Active
[4]
  Activity: Active
[5]
  IC50: 18 µM
[6]
  Activity: >80%
[7]
  Activity: 38%
[8]
  Activity: Active
[9]
  Activity: Active
[10]
  Activity: Active
[11]
  viability at 25 µM: 9.8%
[12]
  Activity: Dose-dependent effect
[13]
  Activity: Active
[14]
  Activity: Active
[15]
  Activity: Active
[16]
  Activity: Active

## COc1ccc2c(c1OC)C(=O)O[C@@H]2[C@H]1c2c(c(Br)c3c(c2OC)OCO3)CCN1C
[1]
  IC50: > 400 µM
[2]
  Activity: 70%
[3]
  Activity: Active
[17]
  Activity: Active
[18]
  Activity: Active
[11]
  viability at 25 µM: 76.8%
[12]
  Activity: Dose-dependent effect
[13]
  Activity: Active
[14]
  Activity: Active
[15]
  Activity: Active
[19]
  IC50: > 400 µM
[16]
  Activity: Active

## COc1ccc2c(c1OC)C(=O)O[C@@H]2[C@H]1c2c(c(-c3ccc(C)cc3)c3c(c2OC)OCO3)CCN1C
[1]
  IC50: 120 µM
[4]
  Activity: Active
[8]
  Activity: Active
[20]
  Activity: Active
[21]
  Activity: Active
[17]
  Activity: Active
[9]
  Activity: Active
[10]
  Activity: Active
[11]
  viability at 25 µM: 5.88%
[12]
  Activity: Dose-dependent effect
[13]
  Activity: Active
[14]
  Activity: inactive
[15]
  Activity: inactive
[16]
  Activity: Active
